Assay results taken from ChEMBL document CHEMBL1938337, “Discovery of novel, potent, and selective inhibitors of 3-phosphoinositide-dependent kinase (PDK1)” (J Med Chem, 2011).

What was measured:
[1] = target: RAC-alpha serine/threonine-protein kinase (Homo sapiens, UniProt P31749); test: Inhibition of His-tagged AKT1 using 5FAM-GRPRTSSFAEGCONH2 as substrate by fluorescence based assay
[2] = target: Serine/threonine-protein kinase mTOR (Homo sapiens, UniProt P42345); test: Inhibition of GST-tagged mTOR assessed as phosphorylation at Thr46 in GFP-4E-BP1 substrate by TR-FRET assay
Summary of the method: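 GST-tagged mTOR (aa 1360-2549) at 1 nM, with 0.4 μM GFP-4E-BP1 and 40 μM ATP. Buffer: 50 mM Hepes pH 7.4, 10 mM MgCl2, 1 mM EGTA, 0.01% Tween-20, at about 22 °C. A terbium anti-phospho-Thr46 antibody was added at the end, and the read-out was TR-FRET. Duplicate data fitted by nonlinear regression. Concentrations are final.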

[3] = target: Serine/threonine-protein kinase MARK1 (Homo sapiens, UniProt Q9P0L2); test: Inhibition of MARK1 at 1 uM
[4] = target: Hepatocyte growth factor receptor (Homo sapiens) (UniProt P08581); test: Inhibition of MET at 1 uM
[5] = target: Mitogen-activated protein kinase 1 (Homo sapiens) (UniProt P28482); test: Inhibition of MAPK1 at 1 uM
[6] = target: High affinity nerve growth factor receptor (Homo sapiens, UniProt P04629); test: Inhibition of TrkA
Chain of High affinity nerve growth factor receptor (P04629 whole entry): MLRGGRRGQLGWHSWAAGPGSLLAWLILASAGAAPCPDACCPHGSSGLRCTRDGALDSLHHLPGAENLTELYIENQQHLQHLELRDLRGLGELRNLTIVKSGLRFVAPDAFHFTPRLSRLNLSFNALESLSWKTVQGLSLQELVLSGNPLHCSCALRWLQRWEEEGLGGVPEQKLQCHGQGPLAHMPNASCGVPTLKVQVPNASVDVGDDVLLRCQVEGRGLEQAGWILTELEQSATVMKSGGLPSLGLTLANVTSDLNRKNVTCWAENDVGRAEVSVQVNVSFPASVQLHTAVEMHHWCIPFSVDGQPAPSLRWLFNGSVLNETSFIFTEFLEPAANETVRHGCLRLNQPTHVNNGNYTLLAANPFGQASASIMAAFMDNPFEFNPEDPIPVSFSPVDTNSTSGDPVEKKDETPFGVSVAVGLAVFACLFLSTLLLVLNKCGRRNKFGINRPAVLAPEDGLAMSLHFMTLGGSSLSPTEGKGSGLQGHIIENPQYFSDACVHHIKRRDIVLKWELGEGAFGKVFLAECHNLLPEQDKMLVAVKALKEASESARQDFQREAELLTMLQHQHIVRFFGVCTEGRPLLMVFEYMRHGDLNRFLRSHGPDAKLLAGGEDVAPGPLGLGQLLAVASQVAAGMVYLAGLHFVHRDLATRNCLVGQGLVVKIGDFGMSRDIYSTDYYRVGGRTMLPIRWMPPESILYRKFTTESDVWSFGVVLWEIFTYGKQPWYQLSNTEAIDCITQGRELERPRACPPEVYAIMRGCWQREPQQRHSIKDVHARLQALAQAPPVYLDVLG

Chain of Serine/threonine-protein kinase MARK1 (Q9P0L2 whole entry, looked up): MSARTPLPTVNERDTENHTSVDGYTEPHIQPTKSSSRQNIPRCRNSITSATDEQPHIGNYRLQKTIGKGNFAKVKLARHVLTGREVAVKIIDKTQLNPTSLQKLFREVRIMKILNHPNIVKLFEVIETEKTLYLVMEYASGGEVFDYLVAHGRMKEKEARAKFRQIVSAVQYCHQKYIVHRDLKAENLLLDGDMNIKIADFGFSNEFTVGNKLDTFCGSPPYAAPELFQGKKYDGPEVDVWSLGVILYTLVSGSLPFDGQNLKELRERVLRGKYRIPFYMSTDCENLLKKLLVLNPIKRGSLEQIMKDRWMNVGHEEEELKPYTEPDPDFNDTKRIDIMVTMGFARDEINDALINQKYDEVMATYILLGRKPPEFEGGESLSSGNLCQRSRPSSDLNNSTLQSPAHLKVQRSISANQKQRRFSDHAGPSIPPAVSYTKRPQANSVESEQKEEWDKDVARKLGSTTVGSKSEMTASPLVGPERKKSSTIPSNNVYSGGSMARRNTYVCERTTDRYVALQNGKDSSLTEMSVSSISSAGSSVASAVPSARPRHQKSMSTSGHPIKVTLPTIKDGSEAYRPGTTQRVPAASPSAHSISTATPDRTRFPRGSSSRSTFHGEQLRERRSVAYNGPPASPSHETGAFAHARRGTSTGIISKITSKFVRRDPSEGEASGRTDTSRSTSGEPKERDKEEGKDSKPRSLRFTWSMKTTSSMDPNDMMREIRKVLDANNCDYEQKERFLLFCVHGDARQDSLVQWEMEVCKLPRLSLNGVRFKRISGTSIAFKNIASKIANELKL
Chain of Hepatocyte growth factor receptor (Homo sapiens) (P08581 whole entry): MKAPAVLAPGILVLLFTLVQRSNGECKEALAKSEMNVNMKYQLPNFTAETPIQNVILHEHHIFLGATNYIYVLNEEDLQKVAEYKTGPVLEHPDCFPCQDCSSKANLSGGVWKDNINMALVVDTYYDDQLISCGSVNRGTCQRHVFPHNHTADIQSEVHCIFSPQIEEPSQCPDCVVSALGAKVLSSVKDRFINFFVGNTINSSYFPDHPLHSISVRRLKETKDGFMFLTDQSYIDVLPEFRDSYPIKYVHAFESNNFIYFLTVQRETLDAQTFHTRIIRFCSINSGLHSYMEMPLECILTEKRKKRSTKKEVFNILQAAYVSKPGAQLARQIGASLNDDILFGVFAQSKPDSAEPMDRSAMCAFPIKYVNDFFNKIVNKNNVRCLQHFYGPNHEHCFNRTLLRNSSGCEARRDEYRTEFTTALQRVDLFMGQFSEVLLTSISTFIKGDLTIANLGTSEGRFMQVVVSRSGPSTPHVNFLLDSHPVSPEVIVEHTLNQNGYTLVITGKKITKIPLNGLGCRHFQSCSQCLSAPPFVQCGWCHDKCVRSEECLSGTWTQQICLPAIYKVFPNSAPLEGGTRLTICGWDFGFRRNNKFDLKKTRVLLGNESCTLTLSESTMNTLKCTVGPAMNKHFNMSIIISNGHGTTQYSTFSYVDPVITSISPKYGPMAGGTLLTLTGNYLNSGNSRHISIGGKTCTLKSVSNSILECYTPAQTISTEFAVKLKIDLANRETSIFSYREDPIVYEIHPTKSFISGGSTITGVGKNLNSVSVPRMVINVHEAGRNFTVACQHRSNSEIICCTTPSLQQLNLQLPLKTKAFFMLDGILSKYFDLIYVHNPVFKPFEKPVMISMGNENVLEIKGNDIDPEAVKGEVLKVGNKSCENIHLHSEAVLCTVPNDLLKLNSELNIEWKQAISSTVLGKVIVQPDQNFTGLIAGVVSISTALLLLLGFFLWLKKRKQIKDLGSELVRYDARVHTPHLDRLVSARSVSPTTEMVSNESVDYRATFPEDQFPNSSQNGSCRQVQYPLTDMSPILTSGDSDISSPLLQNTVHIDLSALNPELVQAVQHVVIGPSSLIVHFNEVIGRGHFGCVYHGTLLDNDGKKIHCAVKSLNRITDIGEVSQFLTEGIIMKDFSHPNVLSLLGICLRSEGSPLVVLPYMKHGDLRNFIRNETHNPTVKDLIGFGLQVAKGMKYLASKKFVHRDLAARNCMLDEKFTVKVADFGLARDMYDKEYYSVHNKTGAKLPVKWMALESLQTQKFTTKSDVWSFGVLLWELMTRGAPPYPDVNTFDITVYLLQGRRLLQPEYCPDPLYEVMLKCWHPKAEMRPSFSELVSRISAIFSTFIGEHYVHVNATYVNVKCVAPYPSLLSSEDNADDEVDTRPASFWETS
Chain of Mitogen-activated protein kinase 1 (Homo sapiens) (P28482 whole entry): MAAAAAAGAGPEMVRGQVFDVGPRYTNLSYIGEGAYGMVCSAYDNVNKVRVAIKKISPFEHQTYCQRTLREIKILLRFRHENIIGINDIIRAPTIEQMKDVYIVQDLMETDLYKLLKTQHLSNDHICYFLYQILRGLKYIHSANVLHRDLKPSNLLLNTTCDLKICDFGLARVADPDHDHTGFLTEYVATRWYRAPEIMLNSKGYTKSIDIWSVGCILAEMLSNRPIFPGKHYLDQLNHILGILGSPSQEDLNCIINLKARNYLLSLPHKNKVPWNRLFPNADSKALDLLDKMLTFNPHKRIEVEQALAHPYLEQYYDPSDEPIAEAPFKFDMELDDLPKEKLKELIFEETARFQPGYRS
Chain of RAC-alpha serine/threonine-protein kinase (P31749 whole entry): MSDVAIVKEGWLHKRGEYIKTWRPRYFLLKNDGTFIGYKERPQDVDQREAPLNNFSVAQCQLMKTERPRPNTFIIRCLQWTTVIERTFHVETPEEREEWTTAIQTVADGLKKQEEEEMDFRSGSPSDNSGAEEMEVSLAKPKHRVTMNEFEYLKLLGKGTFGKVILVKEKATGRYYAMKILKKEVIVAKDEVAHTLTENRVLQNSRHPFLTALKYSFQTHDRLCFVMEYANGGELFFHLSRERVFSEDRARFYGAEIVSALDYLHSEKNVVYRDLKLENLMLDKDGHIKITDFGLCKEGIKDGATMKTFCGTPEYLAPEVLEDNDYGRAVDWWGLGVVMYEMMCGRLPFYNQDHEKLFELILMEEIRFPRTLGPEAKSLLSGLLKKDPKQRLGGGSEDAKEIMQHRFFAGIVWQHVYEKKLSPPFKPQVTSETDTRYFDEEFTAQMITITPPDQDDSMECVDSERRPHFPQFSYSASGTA

| Ki [1] [nM] | Ki [2] [nM] | inhibition [3] [%] | inhibition [4] [%] | inhibition [5] [%] | IC50 [6] [nM] | SMILES |
| --- | --- | --- | --- | --- | --- | --- |
| 1100 | 3900 | 47 | 4 | 3 | 910 | CC(=O)N1CC[C@@H](Nc2cncc(C(=O)c3cn(C(C)C)c4ncnc(N)c34)n2)[C@H]1c1ccccc1 |
| 360 | 2600 | 74 | 8 | -4 | 620 | CC(=O)N1CC[C@@H](Nc2cncc(C(=O)c3cn(C(C)C)c4ncnc(N)c34)n2)[C@H]1c1ccc(F)cc1 |
| 170 | 2800 | 84 | 12 | 5 | 200 | CC(C)n1cc(C(=O)c2cncc(N[C@@H]3CCN(C=O)[C@@H]3c3ccc(F)cc3)n2)c2c(N)ncnc21 |
